In ChEMBL document CHEMBL1143755, “Food web-specific biomagnification of persistent organic pollutants” (Science, 2007):
Values belong to the compound of their own block, whether it stands above or below them.

Tests used:
Homo sapiens = organism: Homo sapiens; assay: Biomagnification factors in human; type: ADME, organism-based; settings: in vivo
In short: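 Modelled, not measured: a bioaccumulation model using fugacity D-values (respiration, diet, faeces, urine, metabolism, lactation, growth) gives BMF as fB/fD or CB/CD relative to diet. The Inuit diet is taken as Arctic fish and wildlife (caribou, ringed seal, walrus, beluga) plus southern Canadian agricultural foods, the latter simulated from Great Lakes food chains. KOA is evaluated at 37 °C.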

[1] = Octanol-air partition coefficient, log KOA of the compound; type: physicochemical
[2] = Biomagnification factors in Diporeia; type: ADME
[3] = Octanol-water partition coefficient, log KOW of the compound; type: physicochemical

SMILES: Cc1c([N+](=O)[O-])c(C)c([N+](=O)[O-])c(C(C)(C)C)c1[N+](=O)[O-]
BMF (Homo sapiens): 89
log KOA [1]: 8.9
BMF [2]: < 1
logP ([3]; read-out: LogP): 4.1

SMILES: Brc1ccc(Oc2ccc(Br)cc2Br)c(Br)c1
BMF (Homo sapiens): 98
log KOA [1]: 9.8
BMF [2]: 2.2
logP ([3]; read-out: LogP): 6

SMILES: Brc1c(Br)c(Br)c(Oc2c(Br)c(Br)c(Br)c(Br)c2Br)c(Br)c1Br
BMF (Homo sapiens): 8
log KOA [1]: 13.1
BMF [2]: 1
logP [3]: 9.9

SMILES: Brc1ccc(Oc2cc(Br)c(Br)cc2Br)c(Br)c1
BMF (Homo sapiens): 98
log KOA [1]: 11.2
BMF [2]: 2.5
logP ([3]; read-out: LogP): 6.8

SMILES: Clc1cc(Cl)c(-c2cc(Cl)c(Cl)c(Cl)c2Cl)cc1Cl
BMF (Homo sapiens): 95
log KOA [1]: 10.9
BMF [2]: 2.5
logP ([3]; read-out: LogP): 7.5

SMILES: O=S1OC[C@@H]2[C@H](CO1)[C@@]1(Cl)C(Cl)=C(Cl)[C@@]2(Cl)C1(Cl)Cl (stereo partly specified)
BMF (Homo sapiens): 23
log KOA [1]: 7.1
BMF [2]: < 1
logP ([3]; read-out: LogP): 3.7

SMILES: Clc1cc(Cl)c(Cl)cc1Cl
BMF (Homo sapiens): 5.9
log KOA [1]: 6.3
BMF [2]: < 1
logP ([3]; read-out: LogP): 4.7

SMILES: Clc1cc(Cl)cc(Cl)c1 [1,3,5-TRICHLOROBENZENE]
BMF (Homo sapiens): < 1
log KOA [1]: 4.7
BMF [2]: < 1
logP ([3]; read-out: LogP): 3.5

SMILES: Clc1cc(Cl)c(-c2cc(Cl)c(Cl)cc2Cl)cc1Cl [2,2',4,4',5,5'-HEXACHLOROBIPHENYL]
BMF (Homo sapiens): 96
log KOA [1]: 9.6
BMF [2]: 2.5
logP ([3]; read-out: LogP): 7.5

SMILES: Cl[C@H]1[C@H](Cl)[C@@H](Cl)[C@H](Cl)[C@@H](Cl)[C@@H]1Cl [BETA-HEXACHLOROCYCLOHEXANE]
BMF (Homo sapiens): 84
log KOA [1]: 8.9
BMF [2]: < 1
logP ([3]; read-out: LogP): 3.8

SMILES: OC(c1ccc(Cl)cc1)(c1ccc(Cl)cc1)C(Cl)(Cl)Cl [DICOFOL]
BMF (Homo sapiens): 76
log KOA [1]: 8.9
BMF [2]: < 1
logP ([3]; read-out: LogP): 3.5

SMILES: ClC1=C(Cl)[C@]2(Cl)[C@@H]3[C@@H]4C[C@@H]([C@H]5O[C@@H]45)[C@@H]3[C@@]1(Cl)C2(Cl)Cl [DIELDRIN]
BMF (Homo sapiens): 93
log KOA [1]: 8.8
BMF [2]: 1.7
logP ([3]; read-out: LogP): 5.4

SMILES: ClC(Cl)=C(Cl)C(Cl)=C(Cl)Cl [HEXACHLOROBUTADIENE]
BMF (Homo sapiens): < 1
log KOA [1]: 3.9
BMF [2]: < 1
logP ([3]; read-out: LogP): 4.5

SMILES: ClC1(Cl)C2(Cl)C3(Cl)C4(Cl)C(Cl)(Cl)C5(Cl)C3(Cl)C1(Cl)C5(Cl)C24Cl (stereo unspecified) [MIREX]
BMF (Homo sapiens): 82
log KOA [1]: 9.6
BMF [2]: 1
logP ([3]; read-out: LogP): 8.1

BMF (Homo sapiens): 16
log KOA [1]: 6.9
BMF [2]: < 1
logP ([3]; read-out: LogP): 5
SMILES: Clc1cc(Cl)c(Cl)c(Cl)c1Cl [PENTACHLOROBENZENE]

SMILES: Clc1c(Cl)c(Cl)c(Cl)c(Cl)c1Cl [PERCHLOROBENZENE]
BMF (Homo sapiens): 55
log KOA [1]: 7.7
BMF [2]: 1.8
logP ([3]; read-out: LogP): 5.5

SMILES: C=Cc1ccccc1 [STYRENE]
BMF (Homo sapiens): < 1
log KOA [1]: 4.9
BMF [2]: < 1
logP ([3]; read-out: LogP): 2.5

SMILES: O=S(=O)(c1ccc(Cl)cc1)c1cc(Cl)c(Cl)cc1Cl [TETRADIFON]
BMF (Homo sapiens): 97
log KOA [1]: 11.4
BMF [2]: < 1
logP ([3]; read-out: LogP): 4.6

SMILES: CCCN(CCC)c1c([N+](=O)[O-])cc(C(F)(F)F)cc1[N+](=O)[O-] [TRIFLURALIN]
BMF (Homo sapiens): 28
log KOA [1]: 7.2
BMF [2]: < 1
logP ([3]; read-out: LogP): 4.4
